{"source": "ChEMBL document CHEMBL4376902", "about": "“CN128: A New Orally Active Hydroxypyridinone Iron Chelator” (J Med Chem, 2020)", "key": {"[1]": {"system": "Mus musculus", "test": "Toxicity in mouse assessed as reduction in eosinophils counts at 200 mg/kg, po dosed once daily for 2 months as 5 days per week schedule", "settings": "in vivo, 120 h; call rule not given here"}, "[2]": {"test": "Binding affinity to Mg2+ ion assessed as affinity constant by spectrophotometric titration method"}, "[3]": {"test": "Binding affinity to Co2+ ion assessed as pM value by spectrophotometric titration method"}, "[4]": {"system": "Rattus norvegicus", "test": "Iron scavenging activity in iron-overloaded rat assessed as iron removal efficacy at 75 to 1200 umol/kg, po relative to control", "assay_type": "functional", "outline": "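Male SD rats (300 g), fasted overnight, given about 1 μC 59Fe-ferritin i.v. under isoflurane; chelator by oral gavage 1 h later; doses 75, 150, 300, 600 and 1200 μmol/kg. Rats housed in metabolic cages, food returned 1 h post-dose; killed 24 h after ferritin injection. Urine, faeces, liver and gut gamma-counted. Iron removal expressed as % efficacy.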"}, "[5]": {"test": "Genotoxicity in Salmonella typhimurium by Ames test", "assay_type": "toxicity", "settings": "salmonella enterica subsp. enterica serovar typhimurium"}, "[6]": {"system": "Mus musculus", "test": "Toxicity in mouse assessed as reduction in erythrocyte population at 200 mg/kg, po dosed once daily for 2 months as 5 days per week schedule", "settings": "in vivo, 120 h"}, "[7]": {"system": "Mus musculus", "test": "Toxicity in mouse assessed as increase in reticulocyte population at 200 mg/kg, po dosed once daily for 2 months as 5 days per week schedule", "settings": "in vivo, 120 h"}, "[8]": {"test": "Drug metabolism in rat liver microsomes assessed as glucuronidation incubated for 1 hr relative to deferiprone", "assay_type": "ADME, Microsome", "outline": "(§1)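 Compound incubated 1 h with rat or human liver microsomes, n = 4, mean ± SD. Glucuronide formed given as percentage of total chelator added. Oxidative metabolism assessed separately.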"}, "[9]": {"test": "Drug metabolism in human liver microsomes assessed as glucuronidation incubated for 1 hr relative to deferiprone", "assay_type": "ADME, Microsome", "outline": "as §1"}, "[10]": {"test": "Toxicity in iron-overloaded rat assessed as induction of mortality at 75 to 1200 umol/kg, po", "settings": "in vivo"}, "[11]": {"system": "Mus musculus", "test": "Toxicity in mouse assessed as reduction in monocytes counts at 200 mg/kg, po dosed once daily for 2 months as 5 days per week schedule", "settings": "in vivo, 120 h"}, "[12]": {"test": "Binding affinity to Mg2+ ion assessed as pM value by spectrophotometric titration method"}, "[13]": {"target": "T1, Cytochrome P450 2B6 (Homo sapiens, UniProt P20813)", "T1 sequence (P20813 whole entry)": "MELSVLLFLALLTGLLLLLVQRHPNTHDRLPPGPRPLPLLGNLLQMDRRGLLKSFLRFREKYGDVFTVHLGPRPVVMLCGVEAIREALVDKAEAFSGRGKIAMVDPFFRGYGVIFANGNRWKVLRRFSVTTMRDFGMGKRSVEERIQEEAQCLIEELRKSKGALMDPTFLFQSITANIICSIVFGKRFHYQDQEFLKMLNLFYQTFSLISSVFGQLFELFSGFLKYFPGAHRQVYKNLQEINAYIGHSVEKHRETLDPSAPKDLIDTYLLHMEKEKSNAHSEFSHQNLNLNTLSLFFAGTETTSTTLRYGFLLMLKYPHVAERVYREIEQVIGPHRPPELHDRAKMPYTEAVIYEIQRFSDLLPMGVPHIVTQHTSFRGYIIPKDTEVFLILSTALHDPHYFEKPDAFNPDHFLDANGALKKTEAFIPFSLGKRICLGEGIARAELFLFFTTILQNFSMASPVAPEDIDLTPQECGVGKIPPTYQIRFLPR", "test": "Inhibition of CYP2B6 in human liver microsomes", "assay_type": "ADME"}, "[14]": {"test": "Apparent volume of distribution in Sprague-Dawley rat at 75 umol/kg, po measured up to 1440 mins by LC/MS/MS analysis", "assay_type": "ADME, organism-based", "settings": "in vivo, 24 h"}, "[15]": {"test": "Ratio of drug level in liver to plasma in rat at 150 umol/kg, po measured within 10 mins by LC-MS/MS analysis", "assay_type": "ADME, organism-based", "settings": "liver and plasma", "outline": "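SD rats (half male, half female, n = 6 per group) given a single oral 150 μmol/kg dose. Killed at 10 min, 30 min, 2 h or 6 h; tissues washed in saline, weighed and homogenised in acetonitrile/water 1:9 (125 mg/mL). Tissue levels compared with plasma.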"}, "[16]": {"test": "Binding affinity to Fe3+ ion assessed as affinity constant by spectrophotometric titration method", "outline": "(§2)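 Automated spectrophotometric titration with 0.1 M KOH in 0.1 pH steps, 3 min equilibration per step, 50 mm cuvette, iron complexes at ca. 40 µM. Titrated in competition with metal hydrolysis species up to pH 12.0. Hydrolysis constants taken from critical compilations. Iron spectra fitted over 400–700 nm.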"}, "[17]": {"test": "Cmax in Sprague-Dawley rat at 600 umol/kg, po measured up to 1440 mins by LC/MS/MS analysis", "assay_type": "ADME, organism-based", "parameters": "dose 600 umol/kg, route oral", "settings": "in vivo"}, "[18]": {"test": "Drug metabolism in rat liver microsomes assessed as oxidative metabolism incubated for 1 hr relative to deferiprone", "assay_type": "ADME, Microsome"}, "[19]": {"test": "Toxicity in Sprague-Dawley rat assessed as induction of histopathological changes in thymus. at 25 to 116 mg/kg, po dosed daily for 4 weeks during chronic 4 week toxicity test", "assay_type": "organism-based", "settings": "in vivo, 672 h"}, "[20]": {"test": "Apparent volume of distribution in Sprague-Dawley rat at 150 umol/kg, po measured up to 1440 mins by LC/MS/MS analysis", "assay_type": "ADME, organism-based", "settings": "in vivo, 24 h"}, "[21]": {"test": "Binding affinity to Ni2+ ion assessed as affinity constant by spectrophotometric titration method", "outline": "as §2"}, "[22]": {"test": "Apparent volume of distribution in Sprague-Dawley rat at 600 umol/kg, po measured up to 1440 mins by LC/MS/MS analysis", "assay_type": "ADME, organism-based", "settings": "in vivo, 24 h"}, "[23]": {"test": "Drug level in rat stomach at 150 umol/kg, po measured measured up to 6 hrs by LC-MS/MS analysis", "assay_type": "ADME, organism-based", "settings": "in vivo", "outline": "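Single oral dose of 150 μmol/kg to SD rats, half male and half female, n=6 per group. Rats decapitated at 10 min, 30 min, 2 h and 6 h. Tissues dissected, saline-washed, weighed and homogenised in acetonitrile/water 1:9 (125 mg/mL). Drug level measured against plasma; mean ± SE.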"}, "[24]": {"test": "Acid dissociation constant, pKa2 of the compound over pH 1.8 to 11.0 by spectrophotometric titration method", "assay_type": "physicochemical", "outline": "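Automated spectrophotometric titration with 0.1 M KOH in 0.1 pH-unit steps. Reading accepted as stable when drift was <0.01 pH unit after a 1.5 min incubation. 10 mm path length cuvette. Spectra fitted by computer to obtain the pKa values.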"}, "[25]": {"test": "Binding affinity to Ni2+ ion assessed as pM value by spectrophotometric titration method"}, "[26]": {"test": "Drug metabolism in rat bile assessed as (2S,3S,4S,5R,6R)-3,4,5-trihydroxy-6-[(2R)-2-(3-hydroxy-2-methyl-4-oxo-1-pyridyl)-3-phenylpropoxy]tetrahydropyran-2-carboxylic acid formation at 150 umol/kg, po by LC/TOF/MS/MS analysis", "assay_type": "ADME, organism-based", "settings": "in vivo", "outline": "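Bile collected from rats after an oral dose of 150 μmol/kg. Metabolites characterised by β-glucuronidase hydrolysis and LC-TOFMS/MS. M2/M1 ratio followed over 8 h.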"}}}
{"smiles": "Cc1c(O)c(O)cc[n+]1[C@@H](CO)Cc1ccccc1.[Cl-]", "values": [{"measurement": "Activity", "setting": "[1]", "value": "Non-Toxic"}, {"measurement": "log K", "setting": "[2]", "value": 9.12}, {"measurement": "pM", "setting": "[3]", "value": 6.17}, {"measurement": "Activity", "setting": "[4]", "value": "3.6 - 48.5%"}, {"measurement": "Activity", "setting": "[5]", "value": "Non-Toxic"}, {"measurement": "Activity", "setting": "[6]", "value": "Non-Toxic"}, {"measurement": "Activity", "setting": "[7]", "value": "Non-Toxic"}, {"measurement": "Drug metabolism", "setting": "[8]", "value": "Metabolite_Detected"}, {"measurement": "Drug metabolism", "setting": "[9]", "value": "Metabolite_Detected"}, {"measurement": "Activity", "setting": "[10]", "value": "Non-Toxic"}, {"measurement": "Activity", "setting": "[11]", "value": "Non-Toxic"}, {"measurement": "pM", "setting": "[12]", "value": 7.59}, {"measurement": "IC50", "setting": "[13]", "value": "> 200", "unit": "µM"}, {"measurement": "Vz", "setting": "[14]", "value": 7.6, "unit": "L/kg"}, {"measurement": "Kp at 10 min", "setting": "[15]", "value": "3.3 to 8.8"}, {"measurement": "K", "setting": "[16]", "value": 19.8, "unit": "pM"}, {"measurement": "log K", "setting": "[16]", "value": 14.8}, {"measurement": "Cmax", "setting": "[17]", "value": 70, "unit": "µg/mL"}, {"measurement": "Drug metabolism", "setting": "[18]", "value": "Metabolite_Detected"}, {"measurement": "Activity", "setting": "[19]", "value": "Toxic"}, {"measurement": "Vz", "setting": "[20]", "value": 5.29, "unit": "L/kg"}, {"measurement": "log K", "setting": "[21]", "value": 6.92}, {"measurement": "Vz", "setting": "[22]", "value": 4.29, "unit": "L/kg"}, {"measurement": "Drug uptake", "setting": "[23]", "value": "Not Active"}, {"measurement": "pKa", "setting": "[24]", "value": 9.9}, {"measurement": "pM", "setting": "[25]", "value": 6.17}, {"measurement": "Drug metabolism", "setting": "[26]", "value": "Metabolite_Detected"}]}
